The test system of data set [1] is Plasmodium falciparum K1. As to the kind of experiment: Inhibition of CRT CVIET haplotype mutant in Plasmodium falciparum K1 isolate MRA-159 infected in erythrocytes assessed as chloroquine-coumarin probe accumulation at 10 uM after 10 hrs by Hoechst 33342 staining based flow cytometry (reference value: 35.57 +/- 3.84%). It counts as cell-based. The arrangement: scale not given: the % may be the effect or the level left. Put shortly: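 Infected erythrocyte cultures at 2.5% hematocrit and 7–12% parasitemia, synchronized to late-ring/early-trophozoite stage, were incubated with chloroquine-coumarin probe plus test agent for 10 h at 37 C. Cells were then washed, resuspended in PBS and read by flow cytometry (405 nm excitation, 450/50 filter). Hoechst-stained duplicate wells set parasitemia. Uptake = % infected erythrocytes fluorescent. Controls: PBS (negative), desipramine and parent compound (positive). ≥3 independent experiments; mean ± SEM.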
Background: A flow cytometer gives signals particle by particle.

Data set [2] concerns Plasmodium falciparum. Nature of the data set: Potentiation of chloroquine-induced antimalarial activity against chloroquine-sensitive Plasmodium falciparum 3D7 isolate MRA-102 assessed as reduction in chloroquine IC50 at 500 nM relative to chloroquine alone. It is filed as functional.
The test system of data set [3] is Plasmodium falciparum. Nature of the data set: Potentiation of chloroquine-induced antimalarial activity against chloroquine-sensitive Plasmodium falciparum HB3 isolate MRA-155 assessed as reduction in chloroquine IC50 at 500 nM relative to chloroquine alone. It counts as functional.
For data set [4], the system named is Plasmodium falciparum 7G8. As to the kind of experiment: Inhibition of CRT SVMNT haplotype mutant in intermediate chloroquine-resistant Plasmodium falciparum 7G8 isolate MRA-154 t assessed as reversal of chloroquine resistance by measuring reduction in chloroquine IC50 at 500 nM relative to chloroquine alone.
For data set [5], the system named is Plasmodium falciparum K1. Nature of the data set: Inhibition of CRT CVIET haplotype mutant in chloroquine-resistant Plasmodium falciparum K1 isolate MRA-159 assessed as reversal of chloroquine resistance by measuring reduction in chloroquine IC50 at 500 nM relative to chloroquine alone.
The subject of data set [6] is T1, Chloroquine resistance transporter (Plasmodium falciparum), Q9N623 [K76T].
T1 sequence (whole entry): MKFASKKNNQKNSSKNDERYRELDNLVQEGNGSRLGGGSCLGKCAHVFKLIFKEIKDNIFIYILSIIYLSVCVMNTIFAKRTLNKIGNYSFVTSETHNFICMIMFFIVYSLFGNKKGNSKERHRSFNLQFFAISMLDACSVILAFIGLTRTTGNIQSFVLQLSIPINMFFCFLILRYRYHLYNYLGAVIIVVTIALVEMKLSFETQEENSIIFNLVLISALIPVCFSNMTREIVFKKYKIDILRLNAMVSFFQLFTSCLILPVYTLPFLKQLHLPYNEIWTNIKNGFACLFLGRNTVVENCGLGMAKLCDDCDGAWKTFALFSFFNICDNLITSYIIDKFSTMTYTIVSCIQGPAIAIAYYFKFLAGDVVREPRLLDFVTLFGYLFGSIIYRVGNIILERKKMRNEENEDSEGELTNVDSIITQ
Nature of the data set: Inhibition of CRT K76T mutant in chloroquine-resistant Plasmodium falciparum Dd2 isolate MRA-156 assessed as reversal of chloroquine resistance by measuring reduction in chloroquine IC50 at 500 nM relative to chloroquine alone.

Data set [7] has the same test system. Nature of the data set: Inhibition of CRT K76T mutant in chloroquine/artemisinin-resistant Plasmodium falciparum ARS233 assessed as reversal of chloroquine resistance by measuring reduction in chloroquine IC50 at 500 nM relative to chloroquine alone.
Data set [8] has the same test system. Nature of the data set: Inhibition of CRT K76T mutant in chloroquine/artemisinin-resistant Plasmodium falciparum ARS272 assessed as reversal of chloroquine resistance by measuring reduction in chloroquine IC50 at 500 nM relative to chloroquine alone.
Data set [9] has the same test system. As to the kind of experiment: Inhibition of CRT K76T mutant in chloroquine-resistant Plasmodium falciparum NHP4559 assessed as reversal of chloroquine resistance by measuring reduction in chloroquine IC50 at 500 nM relative to chloroquine alone.
Data set [10] shares this test system. As to the kind of experiment: Inhibition of CRT K76T mutant in chloroquine/artemisinin-resistant Plasmodium falciparum NHP4773 assessed as reversal of chloroquine resistance by measuring reduction in chloroquine IC50 at 500 nM relative to chloroquine alone.
Data set [11] deals with Plasmodium falciparum. Nature of the data set: Intrinsic antimalarial activity against chloroquine-sensitive Plasmodium falciparum 3D7 isolate MRA-102 assessed as reduction in parasite viability at 500 nM. It counts as functional, organism-based.
Data set [12] relates to Plasmodium falciparum. Nature of the data set: Intrinsic antimalarial activity against chloroquine-sensitive Plasmodium falciparum HB3 isolate MRA-155 assessed as reduction in parasite viability at 500 nM. It is filed as functional, organism-based.
For data set [13], the system named is Plasmodium falciparum. Nature of the data set: Intrinsic antimalarial activity against intermediate chloroquine-resistant Plasmodium falciparum 7G8 isolate MRA-154 harboring CRT SVMNT haplotype mutant assessed as reduction in parasite viability at 500 nM. It is filed as functional, organism-based.
The test system of data set [14] is Plasmodium falciparum. Nature of the data set: Intrinsic antimalarial activity against chloroquine-resistant Plasmodium falciparum K1 isolate MRA-159 harboring CRT CVIET haplotype mutant assessed as reduction in parasite viability at 500 nM. It is filed as functional, organism-based.
Data set [15] has as its system Plasmodium falciparum. As to the kind of experiment: Intrinsic antimalarial activity against chloroquine-resistant Plasmodium falciparum Dd2 isolate MRA-156 harboring CRT K76T mutant assessed as reduction in parasite viability at 500 nM. It counts as functional, organism-based.
Data set [16] relates to Plasmodium falciparum. Nature of the data set: Intrinsic antimalarial activity against chloroquine/artemisinin-resistant Plasmodium falciparum ARS233 harboring CRT K76T mutant assessed as reduction in parasite viability at 500 nM. It counts as functional, organism-based.
Data set [17] deals with Plasmodium falciparum. Nature of the data set: Intrinsic antimalarial activity against chloroquine/artemisinin-resistant Plasmodium falciparum ARS272 harboring CRT K76T mutant assessed as reduction in parasite viability at 500 nM. It counts as functional, organism-based.
The subject of data set [18] is Plasmodium falciparum. Nature of the data set: Intrinsic antimalarial activity against chloroquine-resistant Plasmodium falciparum NHP4559 harboring CRT K76T mutant assessed as reduction in parasite viability at 500 nM. It counts as functional, organism-based.
Data set [19] relates to Plasmodium falciparum. Nature of the data set: Intrinsic antimalarial activity against chloroquine/artemisinin-resistant Plasmodium falciparum NHP4773 harboring CRT K76T mutant assessed as reduction in parasite viability at 500 nM. It is filed as functional, organism-based.
Data set [20] in a line: Resistance index, ratio of chloroquine IC50 for intermediate chloroquine-resistant Plasmodium falciparum 7G8 isolate MRA-154 CRT SVMNT haplotype mutant to chloroquine IC50 for chloroquine-sensitive Plasmodium falciparum 3D7 isolate MRA-102 at 500 nM. Put shortly: (§1)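 Chloroquine IC50 was measured with the chemoreversal agent fixed at 500 nM in K1 or 7G8 and in sensitive 3D7 (means, n = 3). The resistance ratio is the chloroquine IC50 in K1 or 7G8 divided by the chloroquine IC50 in 3D7.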

Data set [21] in a line: Resistance index, ratio of chloroquine IC50 for chloroquine-resistant Plasmodium falciparum K1 isolate MRA-159 CRT CVIET haplotype mutant to chloroquine IC50 for chloroquine-sensitive Plasmodium falciparum 3D7 isolate MRA-102 at 500 nM. Summed up:
as §1

Data set [22] in a line: Inhibition of CRT CVIET haplotype mutant in chloroquine-resistant Plasmodium falciparum K1 isolate MRA-159 assessed as reversal of chloroquine resistance by measuring reduction in chloroquine IC50 relative to chloroquine alone. Summed up: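 Chloroquine IC50 was determined in the presence of a fixed 500 nM chemoreversal agent, against chloroquine alone. The RMI is the ratio of chloroquine IC50 with agent to chloroquine IC50 alone. Mean of n = 3; two-tailed t test versus chloroquine without agent.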

A short description of data set [23]: Aqueous kinetic solubility of compound in pH 7.4 solution incubated for 24 hrs. It is filed as physicochemical. To be noted: aqueous solution pH 7.4, pH 7.4; read-out: Kinetic_solubility.

Converted amounts (≈) assume the structure as drawn. The source made the active and inactive calls. The calls are words filed in the database; no cut-off is given here.

Broadly, the EC50 is the concentration needed to bring the measured effect to its halfway point.

Consider `N#CC(CCN1CCCCC1)(c1ccccc1)c1ccccc1`, for which the Activity in the data set on Plasmodium falciparum K1 [1] is 67%. For the same molecule, the “Ratio IC50” value came out at 1.2 in the data set with Plasmodium falciparum [2]; 0.98 in the data set with Plasmodium falciparum [3]; 1 in data set [4]; 0.71 in the data set on Plasmodium falciparum K1 [5]; 0.76 in data set [6]; 0.7 in [7]. Besides, the Ratio IC50 in data set [8] was 0.7; in data set [9] it was 0.66; in [10], 0.74; in data set [20] it was 5.1; in data set [21] it was 12.2. Besides, the outcome in the data set with Plasmodium falciparum [11], in the data set on Plasmodium falciparum [12], in the data set with Plasmodium falciparum [13], in the data set on Plasmodium falciparum [14], in the data set with Plasmodium falciparum [15] and in the data set on Plasmodium falciparum [16] was inactive. For the same molecule, the outcome with Plasmodium falciparum [17], in the data set on Plasmodium falciparum [18] and in the data set with Plasmodium falciparum [19] was inactive. Further, the EC50 in data set [22] stood at 0.295 µM.
As to `NCC(CCN1CCC(O)CC1)(c1ccccc1)c1ccccc1`, in the data set on Plasmodium falciparum K1 [1], the Activity stood at 64.8%. In addition, the “Ratio IC50” value was found to be 1.13 in the data set on Plasmodium falciparum [2]; 0.99 in the data set on Plasmodium falciparum [3]; 0.98 in data set [4]; 0.74 in the data set with Plasmodium falciparum K1 [5]; 0.91 in data set [6]; 0.9 in data set [7]. Besides, the Ratio IC50 was 0.93 in data set [8]; 0.95 in [9]; 0.94 in data set [10]; 5.3 in [20]; 13.4 in data set [21]. For the same molecule, the outcome with Plasmodium falciparum [11], in the data set on Plasmodium falciparum [12], in the data set with Plasmodium falciparum [13], with Plasmodium falciparum [14], in the data set with Plasmodium falciparum [15] and in the data set with Plasmodium falciparum [16] was inactive. Besides, the outcome in the data set on Plasmodium falciparum [17], in the data set on Plasmodium falciparum [18] and in the data set with Plasmodium falciparum [19] was inactive.
`Clc1ccc2c(c1)C(N1CCNCC1)Cc1ccccc1S2` (stereo unspecified): the Activity with Plasmodium falciparum K1 [1] worked out at 79.6%. Further, the “Ratio IC50” value with Plasmodium falciparum [2] is 1.14; with Plasmodium falciparum [3], 0.93; in data set [4], 0.88; with Plasmodium falciparum K1 [5], 0.69; in data set [6], 0.83; in [7], 0.71. Also, the Ratio IC50 was determined as 0.76 in data set [8]; 0.73 in data set [9]; 0.73 in data set [10]; 4.8 in data set [20]; 12.4 in data set [21]. Further, the result in the data set with Plasmodium falciparum [11], in the data set with Plasmodium falciparum [12], in the data set on Plasmodium falciparum [13], in the data set with Plasmodium falciparum [14], in the data set with Plasmodium falciparum [15] and with Plasmodium falciparum [16] was inactive. Also, the outcome with Plasmodium falciparum [17], in the data set on Plasmodium falciparum [18] and with Plasmodium falciparum [19] was inactive. The solubility kinetic at 24 h in [23] was 38.1 µg/mL (≈ 115 µM).
Regarding `c1ccc2c(c1)CC(N1CCNCC1)c1ccccc1S2` (stereo unspecified), the Activity in the data set on Plasmodium falciparum K1 [1] is 69.8%. Also, the “Ratio IC50” value in the data set on Plasmodium falciparum [2] amounted to 1.21; in the data set on Plasmodium falciparum [3], 1; in [4], 0.76; in the data set on Plasmodium falciparum K1 [5] it was 0.55; in [6], 0.81; in data set [7], 0.64. Besides, the Ratio IC50 in data set [8] worked out at 0.68; in [9], 0.68; in data set [10], 0.69; in data set [20], 3.8; in data set [21], 9.3. Moreover, the result in the data set with Plasmodium falciparum [11], with Plasmodium falciparum [12], with Plasmodium falciparum [13], in the data set with Plasmodium falciparum [14], with Plasmodium falciparum [15] and in the data set with Plasmodium falciparum [16] was inactive. Moreover, the outcome in the data set with Plasmodium falciparum [17], with Plasmodium falciparum [18] and in the data set on Plasmodium falciparum [19] was inactive. The EC50 in data set [22] turned out to be 0.343 µM. Also, the solubility kinetic at 24 h in data set [23] was determined as 87.1 µg/mL (≈ 294 µM).
For the molecule `N[C@@H]1C2CCN(CC2)[C@@H]1C(c1ccccc1)c1ccccc1` (relative stereo), the Activity in the data set on Plasmodium falciparum K1 [1] came to 52.5%. For the same molecule, the “Ratio IC50” value in the data set on Plasmodium falciparum [2] was found to be 1.1; with Plasmodium falciparum [3], 0.99; in data set [4] it was 0.93; with Plasmodium falciparum K1 [5], 0.93; in data set [6] it was 0.94; in [7], 0.97. Further, the Ratio IC50 in data set [8] worked out at 0.99; in [9], 0.98; in data set [10], 1.04; in data set [20] it was 5.2; in [21], 17.4. Further, the result in the data set with Plasmodium falciparum [11], with Plasmodium falciparum [12], in the data set with Plasmodium falciparum [13], with Plasmodium falciparum [14], in the data set on Plasmodium falciparum [15] and with Plasmodium falciparum [16] was inactive. In addition, the result with Plasmodium falciparum [17], in the data set on Plasmodium falciparum [18] and in the data set on Plasmodium falciparum [19] was inactive.
Take `NCC(c1ccccc1)c1ccccc1`: the Activity with Plasmodium falciparum K1 [1] is 56.4%. The “Ratio IC50” value came to 1.11 in the data set with Plasmodium falciparum [2]; 1.1 in the data set on Plasmodium falciparum [3]; 0.69 in [4]; 0.45 with Plasmodium falciparum K1 [5]; 0.59 in data set [6]; 0.53 in [7]. For the same molecule, the Ratio IC50 in data set [8] was 0.37; in [9], 0.52; in data set [10], 0.54; in data set [20], 3.8; in data set [21] it was 8.4. Also, the result in the data set on Plasmodium falciparum [11], in the data set with Plasmodium falciparum [12], in the data set with Plasmodium falciparum [13], in the data set on Plasmodium falciparum [14], in the data set on Plasmodium falciparum [15] and in the data set with Plasmodium falciparum [16] was inactive. Further, the result in the data set on Plasmodium falciparum [17], in the data set on Plasmodium falciparum [18] and with Plasmodium falciparum [19] was inactive. Besides, the EC50 in data set [22] was 0.2 µM.
